Screening data from PubChem BioAssay.
PKA-R1A activ – activators of PKA-R1A holoenzyme, primary screen, biochemical, fluorescence polarization, Cy5-IP20, bovine R1A, mouse PKAc. PKA-R1A dissociation; scaled: DMSO 0%, 113 µM cGMP 100%. activation, % at 11.4 µM. 0.083% of 340,000 active. AID 504707, 2011;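 active means percent activation above the mean of all tested compounds plus 3 SD, cut at about 19% in these data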;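 further: higher means more PKAc released from R1A so a rise in polarization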
VIM-2 inhibitor – VIM-2 metallo-beta-lactamase inhibitors, primary screen, biochemical, epi-absorbance readout, Pseudomonas aeruginosa enzyme; inhibition, % at 5.6 µM; 0.89% of 290,000 active; purified VIM-2, nitrocefin hydrolysis, epi-absorbance fluorescence;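 active means inhibition above the mean of all tested compounds plus 3 SD, cutoff set per screening run, cut at about 7.5% in these data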;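 further: red hydrolysis product quenches plate fluorescence so inhibitors raise well fluorescence; 0% = enzyme with DMSO and 100% = DMSO without enzyme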
MsrA inh – bovine MsrA enzyme inhibitors, primary screen, biochemical, absorbance, HTS | AID 651718, 2012 | purified bovine MsrA, absorbance read-out | Methionine sulfoxide reductase A (Bos taurus) | 0.75% of 360,000 active | inhibition, % at 15.5 µM; in the data active means inhibition above about 4.5%;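 further: 0% = vehicle wells with enzyme and 100% = reference inhibitor wells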
MsrA act – bovine MsrA enzyme activators, primary screen, biochemical, absorbance, HTS | Methionine sulfoxide reductase A (Bos taurus) | purified bovine MsrA, absorbance read-out | activation, % at 10.6 µM | 0.3% of 360,000 active | AID 602163, 2012; in the data active means activation above about 7.5%;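 further: 0% = vehicle and 100% = reference activator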
IMP-1 inh-1 – IMP-1 metallo-beta-lactamase inhibitors, primary screen, biochemical, epi-absorbance readout, Pseudomonas aeruginosa enzyme; AID 1556, 2009; metallo-beta-lactamase IMP-1 (Pseudomonas aeruginosa); purified IMP-1, nitrocefin hydrolysis, epi-absorbance fluorescence; 0.45% of 290,000 active; inhibition, % at 5.6 µM;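 active means inhibition above the mean plus 3 SD of all compounds in the same screening run, cut at about 4.5% in these data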;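 further: 0% = IMP-1 with DMSO and 100% = DMSO wells lacking enzyme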
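Test system: recombinant IMP-1 enzyme, purified / Medium: HEPES buffer pH 7.1 with ZnSO4 and Brij 35 / Doses: single dose, 5.6 µM / Times: 25 °C, 15 min preincubation, 25 min reaction / Detection: Epi-absorbance via hydrolysed-nitrocefin quenching of white-plate fluorescence, 480/530 nm, EDTA stop / Evaluation: percent inhibition from optical density relative to buffer-blank wells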
PKA-R2B activ – activators of PKA-R2B holoenzyme, primary screen, biochemical, fluorescence polarization, Cy5-IP20, human. cAMP-dependent protein kinase catalytic subunit beta (Homo sapiens) + cAMP-dependent …. PKA-R2B holoenzyme dissociation; R2B truncated from residue 108, S112A mutant; 0% DMSO only, 100% 113 µM cGMP. activation, % at 11.4 µM. 0.079% of 340,000 active. AID 504700, 2011;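 active means activation above a cutoff set at the mean over all compounds plus 3 SD, cut at about 18% in these data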;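 further: higher means more holoenzyme dissociation and a rise in polarization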
Target sequence (P31323 whole entry, looked up, other chains not shown, the tested form may be a part): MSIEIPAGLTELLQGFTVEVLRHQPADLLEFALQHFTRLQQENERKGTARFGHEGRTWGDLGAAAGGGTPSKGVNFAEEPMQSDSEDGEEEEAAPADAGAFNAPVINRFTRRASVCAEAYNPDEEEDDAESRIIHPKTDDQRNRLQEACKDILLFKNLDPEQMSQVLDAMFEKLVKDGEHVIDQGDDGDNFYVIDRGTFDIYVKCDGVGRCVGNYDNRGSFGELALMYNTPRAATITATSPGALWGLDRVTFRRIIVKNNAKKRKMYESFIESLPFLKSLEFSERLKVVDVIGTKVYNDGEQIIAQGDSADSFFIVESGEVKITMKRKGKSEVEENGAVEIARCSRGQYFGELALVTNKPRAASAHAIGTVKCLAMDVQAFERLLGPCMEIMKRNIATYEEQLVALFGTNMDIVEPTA
IMP-1 inh-2 – IMP-1 metallo-beta-lactamase inhibitors, confirmation, selectivity assay for selective VIM-2 inhibitor project, biochemical, epi-absorbance readout, triplicate | shares compounds with VIM-2 inhibitor | purified IMP-1, nitrocefin hydrolysis, epi-absorbance fluorescence | inhibition, % at 5.6 µM | 1,300 tested, under 10 active | AID 1856, 2009; call rule not given here;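 further: 0% = enzyme with vehicle and 100% = vehicle without enzyme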
VIM-2 FRET inh – VIM-2 inhibitors in FRET format, confirmation, artefact control for selective VIM-2 inhibitor project, biochemical, epi-absorbance artifact exclusion | inhibition, % at 5.6 µM | 23% of 1,300 active | shares compounds with VIM-2 inhibitor | purified VIM-2, CCF2 FRET substrate hydrolysis;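 active means inhibition above the mean of all tested compounds plus 3 SD, cut at about 19% in these data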;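 further: 0% = VIM-2 plus DMSO and 100% = no enzyme wells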
TEM-1 inh – TEM-1 serine beta-lactamase inhibitors, counter-screen for VIM-2 inhibitor project, biochemical, epi-absorbance, HTS; shares compounds with VIM-2 inhibitor; Purified TEM-1, nitrocefin hydrolysis, epi-absorbance fluorescence; inhibition, % at 5.6 µM; 3% of 1,300 active; AID 1866, 2009;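 active means inhibition above that campaign's mean inhibition plus 3 SD, cut at about 0.46% in these data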;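 further: 0% = TEM-1 with DMSO and 100% = TEM-1 with 100 µM potassium clavulanate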
Target sequence (P62593 whole entry, looked up): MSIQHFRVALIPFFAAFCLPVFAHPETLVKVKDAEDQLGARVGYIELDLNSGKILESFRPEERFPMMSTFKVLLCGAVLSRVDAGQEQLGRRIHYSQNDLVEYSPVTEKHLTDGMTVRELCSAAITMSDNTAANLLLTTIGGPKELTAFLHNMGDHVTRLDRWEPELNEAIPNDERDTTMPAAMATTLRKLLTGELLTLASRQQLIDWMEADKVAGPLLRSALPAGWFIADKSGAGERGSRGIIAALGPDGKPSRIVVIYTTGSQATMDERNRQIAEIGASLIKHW
VIM-2 inh conf – VIM-2 metallo-beta-lactamase inhibitors, confirmation, biochemical, epi-absorbance, hits shared with IMP-1 screen | shares compounds with VIM-2 inhibitor | purified VIM-2, nitrocefin hydrolysis | inhibition, % at 5.6 µM | 96% of 1,300 active | AID 2187, 2009;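 active means inhibition of the VIM-2 beta-lactamase enzyme above about 11% from the earlier first-round screen, limit read from the data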;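 further: 0% = VIM-2 with DMSO and 100% = buffer wells without enzyme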
* marks the source's active call; other numbers are inactive results; · = no result given. An excerpt weighted towards active compounds, which were near 2.1% of everything screened.

SMILES	PKA-R1A activ	VIM-2 inhibitor	MsrA inh	MsrA act	IMP-1 inh-1	PKA-R2B activ	IMP-1 inh-2	VIM-2 FRET inh	TEM-1 inh	VIM-2 inh conf
N#Cc1c(SCC(=O)O)nc(N2CCOCC2)c2c1CCCC2	2	-1	2	-5	-3	-13	·	·	·	·
COc1ccc(CNC(=O)C(C)Sc2ccc(S(=O)(=O)N3CCOCC3)cn2)cc1 (stereo unspecified)	4	·	1	0	·	-14	·	·	·	·
CN1CCN(c2ccc(NC(=O)COc3ccccc3[N+](=O)[O-])cc2)CC1	-10	45*	1	-5	-1	2	-3	-1	-7	66*
NC(=O)c1cnn2c(C(F)(F)F)cc(-c3ccc(F)cc3)nc12	-8	16*	3	-2	1	-2	-5	-1	-8	16*
Cc1cccc(-n2c(CCn3nc(C)c([N+](=O)[O-])c3C)n[nH]c2=S)c1	-6	17*	2	-3	-5	0	-4	46*	-7	30*
CC(=O)C1N=NCC1c1ccccc1 (stereo unspecified)	5	·	1	-1	·	-2	·	·	·	·
Fc1ccccc1-c1n[nH]c(=S)n1CC1CCCO1 (stereo unspecified)	2	35*	-1	1	-3	-8	-4	61*	-6	44*
O=C(N/N=C/c1ccc(-n2ccnc2)cc1)c1cccs1	4	77*	4	-5	0	3	-3	-11	-6	84*
Cc1cccn2c(=O)c3cc(C(=O)NCc4cccnc4)c(=N)n(C(C)C)c3nc12	-16	20*	1	-12	-1	6	-3	-86	-6	31*
Cc1oc2c(c(C)nn2-c2ccccc2)c(=O)c1Cl	·	·	1	·	·	·	·	·	·	·
O=C1c2cccc3cccc(c23)C(=O)N1CC1CCN(CC(O)COCc2ccc3c(c2)OCO3)CC1 (stereo unspecified)	4	16*	1	-5	-1	4	-3	-5	-6	24*
CC1=CC(O)(c2ccccn2)P(=O)(c2ccccc2)C=C1C (stereo unspecified)	·	·	1	·	·	·	·	·	·	·
Cc1ccc2occ(/C=N/NC(=O)c3ccc(O)cc3)c(=O)c2c1	0	-7	1	-3	4	12	·	·	·	·
C=C(C)Cn1c(-c2cccs2)n[nH]c1=S	-1	48*	0	3	-1	0	-4	71*	-9	53*
N#Cc1cccc2cccc(S(=O)(=O)N3CCOCC3)c12	-8	·	-1	-2	·	-2	·	·	·	·
NS(=O)(=O)c1ccc(NC(=O)/C=C/c2ccco2)cc1	-2	-5	4	-10	-3	-12	·	·	·	·
O=c1oc2cc(O[C@@H]3OC[C@@H](O)[C@H](O)[C@H]3O)ccc2c2ccccc12	3	16*	0	-2	-2	-12	-2	-3	-5	28*
O=C(C(=O)N1CCC(CNS(=O)(=O)c2ccc(F)cc2)CC1)c1cc2ccccc2o1	·	·	0	·	·	·	·	·	·	·
COc1ccc(C)c2sc(N(CCN(C)C)C(=O)/C=C/c3cccs3)nc12	-20	1	3	-3	1	-7	·	·	·	·
Cn1cc(/C=C2/SC(=O)N(CC(=O)Nc3ccc4c(c3)OCO4)C2=O)c2ccccc21	-3	-1	-1	-6	-1	4	·	·	·	·
Oc1ccc(-c2n[nH]c(=S)n2-c2ccc3c(c2)OCCO3)c(O)c1	-11	17*	-1	1	-5	-5	-2	36*	-8	19*
O=[N+]([O-])c1cc(-c2ccc(/C=N\n3cnnc3)o2)cc([N+](=O)[O-])c1	-5	54*	4	-2	-2	6	-4	-1	-7	66*
ClC(Cl)(Cl)c1nc(N/N=C/c2ccncc2)c2ccccc2n1	6	34*	2	-7	-4	3	-3	-4	-6	65*
C1CCN2CC3CC(CN4CCCC[C@@H]34)[C@H]2C1	-12	·	2	-4	·	-8	·	·	·	·
O=C(CCn1cnc2ccccc21)N=Nc1c(O)[nH]c2ccccc12	15	36*	4	-2	-4	1	-5	-8	-7	53*
SMILES	PKA-R1A activ	VIM-2 inhibitor	MsrA inh	MsrA act	IMP-1 inh-1	PKA-R2B activ	IMP-1 inh-2	VIM-2 FRET inh	TEM-1 inh	VIM-2 inh conf
CC12CCC(c3c(C(=O)O)nn(-c4ccccc4)c31)C2(C)C (stereo unspecified)	-11	14*	-1	-9	0	-1	-3	26*	-2	18*
COc1ccc(-c2nn(C)c(=O)c3ccccc23)cc1NS(C)(=O)=O	-9	5	2	-3	-2	-14	·	·	·	·
S=c1[nH]nc(-c2ccco2)n1-c1cccc2ccccc12	-7	19*	0	-8	-7	-12	-2	49*	-8	32*
COC(=O)c1c(NC(=O)c2cccc(N3C(=O)CCC3=O)c2)sc2c1CCN(C(C)=O)C2	10	24*	2	-6	-3	13	-4	-2	-7	39*
O=C(O)CSc1cccc[n+]1[O-]	-2	-2	1	5	-1	-2	·	·	·	·
CCOC(=O)C1(Cc2cccc(OC)c2)CCCN(C(=O)CNC(C)=O)C1 (stereo unspecified)	-4	-1	-1	-1	-3	-1	·	·	·	·
Nc1nc(NCCCN2CCOCC2)nc(Nc2cccc(Cl)c2)c1[N+](=O)[O-]	-10	29*	2	-2	0	-12	-3	0	-7	49*
Cc1cccc(C(=O)Nc2nnc(SCC(=O)NCc3ccco3)s2)c1	-13	18*	0	-3	-1	8	-3	37*	-7	24*
O=C(Cc1c[nH]c2ccccc12)Nc1ccc(Nc2cccnc2)c(-c2cccc(Cl)c2)c1	·	·	1	·	·	·	·	·	·	·
